{"source": "PubChem BioAssay AID651931", "about": "(Vanderbilt Specialized Chemistry Center, 2012)", "molecular_target": "Muscarinic acetylcholine receptor M3 (Rattus norvegicus) (UniProt P08483)", "sequence (P08483 whole entry, looked up)": "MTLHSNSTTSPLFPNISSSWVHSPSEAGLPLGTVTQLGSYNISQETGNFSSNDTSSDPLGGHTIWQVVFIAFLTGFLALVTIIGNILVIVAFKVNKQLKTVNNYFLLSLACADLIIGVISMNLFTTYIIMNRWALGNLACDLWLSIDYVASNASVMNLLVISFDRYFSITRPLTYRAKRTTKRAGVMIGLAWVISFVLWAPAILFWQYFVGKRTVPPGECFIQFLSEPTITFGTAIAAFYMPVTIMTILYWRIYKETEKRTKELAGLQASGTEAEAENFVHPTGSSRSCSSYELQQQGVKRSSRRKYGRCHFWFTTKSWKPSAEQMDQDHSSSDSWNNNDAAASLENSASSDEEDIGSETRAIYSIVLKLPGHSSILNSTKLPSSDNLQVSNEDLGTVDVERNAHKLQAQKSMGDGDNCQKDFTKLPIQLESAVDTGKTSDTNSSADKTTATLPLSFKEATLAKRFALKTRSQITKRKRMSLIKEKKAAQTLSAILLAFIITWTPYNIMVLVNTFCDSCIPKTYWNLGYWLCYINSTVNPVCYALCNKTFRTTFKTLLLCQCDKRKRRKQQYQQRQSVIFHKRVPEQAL", "experiment": "M3 receptor potentiation by M5-directed compounds, selectivity assay for M5 PAM discovery project, CHO cells, rat M3, calcium flux (AID 651931)", "outline": "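System: Fluo-4-loaded stable M3 CHO-K1 cells; medium: HEPES-buffered HBSS plus probenecid, pH 7.4; also added: acetylcholine, EC20; timing: 1.5 min compound pre-incubation, 50 s ACh exposure, 25 °C read; measured by: Fluo-4 fluorescence calcium mobilization measurement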", "note": "Activity calls are given as the source filed them. The rule behind the calls is not given here."}
{"smiles": "O=C1C(=O)N(CCOc2ccccc2)c2ccc(OC(F)(F)F)cc21", "values": [{"measurement": "outcome", "value": "inactive"}]}
